These results are taken from ChEMBL document CHEMBL3588823, “Design, synthesis and biological evaluation of novel 5-oxo-2-thioxoimidazolidine derivatives as potent androgen receptor antagonists” (Eur J Med Chem, 2015).

The subject of series [1] is Rattus norvegicus. The experiment in a line: Volume of distribution in rat at 5 mg/kg, po. As to conditions: in vivo. Format: ADME, organism-based. The method in brief: (§1)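 Rats (n = 3) were given a single 5 mg/kg oral dose in 0.5% HPMC. Blood was taken into EDTA tubes at 15 and 30 min and 1, 2, 4, 8 and 24 h. Plasma was obtained by centrifugation and proteins were precipitated with acetonitrile. Bioavailability was calculated against a 1 mg/kg iv dose.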

A short description of series [2]: Oral bioavailability in rat at 5 mg/kg. As to conditions: in vivo. The series is classed as ADME, organism-based. The method in brief:
as §1

A short description of series [3]: MRT (last) in rat at 1 mg/kg, iv. Format: ADME, organism-based. As to conditions: in vivo. The method in brief: (§2)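 Rats (n = 3) were given a single 1 mg/kg iv dose in 20% hydroxypropyl-β-cyclodextrin. Blood was taken into EDTA tubes at 5, 15 and 30 min and 1, 2, 4, 8 and 24 h. Plasma was obtained by centrifugation and proteins were precipitated with acetonitrile before analysis.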

Series [4] in a line: Volume of distribution at steady state in rat at 1 mg/kg, iv. Format: ADME, organism-based. Particulars: in vivo, read-out: Vdss. The method in brief: as §2
For series [5], the system named is Rattus norvegicus. The experiment in a line: Clearance in rat at 5 mg/kg, po. Format: ADME, organism-based. As to conditions: in vivo. The method in brief: as §1
A short description of series [6]: Clearance in rat at 1 mg/kg, iv. As to conditions: in vivo. Format: ADME, organism-based. The method in brief:
as §2

A short description of series [7]: Tmax in rat at 5 mg/kg, po. The series is classed as ADME, organism-based. As to conditions: in vivo. The method in brief: as §1
For series [8], the target named is T1, Androgen receptor (Homo sapiens, UniProt P10275).
T1 sequence (P10275 whole entry): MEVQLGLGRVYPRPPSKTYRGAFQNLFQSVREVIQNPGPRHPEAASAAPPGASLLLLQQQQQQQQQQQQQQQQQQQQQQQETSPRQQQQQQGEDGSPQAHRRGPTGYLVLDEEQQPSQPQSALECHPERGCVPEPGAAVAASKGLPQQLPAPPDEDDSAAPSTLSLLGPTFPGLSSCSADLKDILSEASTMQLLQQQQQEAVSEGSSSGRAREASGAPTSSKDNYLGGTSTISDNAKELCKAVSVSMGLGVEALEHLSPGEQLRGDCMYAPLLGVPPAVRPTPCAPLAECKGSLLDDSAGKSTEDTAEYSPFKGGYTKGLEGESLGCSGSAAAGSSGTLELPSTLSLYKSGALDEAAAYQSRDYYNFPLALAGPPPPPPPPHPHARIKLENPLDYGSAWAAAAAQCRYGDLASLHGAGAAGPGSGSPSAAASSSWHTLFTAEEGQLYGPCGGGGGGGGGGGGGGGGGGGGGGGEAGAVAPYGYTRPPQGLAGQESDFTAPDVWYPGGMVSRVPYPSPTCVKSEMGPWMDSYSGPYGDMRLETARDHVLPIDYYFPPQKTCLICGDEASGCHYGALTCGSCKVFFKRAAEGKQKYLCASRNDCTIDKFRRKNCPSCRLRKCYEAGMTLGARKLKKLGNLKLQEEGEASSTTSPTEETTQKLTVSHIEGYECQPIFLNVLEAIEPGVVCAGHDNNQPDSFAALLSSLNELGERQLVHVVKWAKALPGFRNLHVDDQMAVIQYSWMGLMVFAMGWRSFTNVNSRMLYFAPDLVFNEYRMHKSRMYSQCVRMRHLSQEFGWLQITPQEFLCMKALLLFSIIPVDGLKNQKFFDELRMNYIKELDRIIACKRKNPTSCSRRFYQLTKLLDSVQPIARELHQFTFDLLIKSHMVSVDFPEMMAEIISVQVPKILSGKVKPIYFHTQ
The series is described as follows: Antagonist activity at androgen receptor (unknown origin).

The nature of series [9]: Tmax in rat at 1 mg/kg, iv. The series is classed as ADME, organism-based. As to conditions: in vivo. The method in brief: as §2
Series [10] is described as follows: Half life in rat at 1 mg/kg, iv. Particulars: in vivo. Format: ADME, organism-based. The method in brief: as §2
A short description of series [11]: Cmax in rat at 5 mg/kg, po. The series is classed as ADME, organism-based. The arrangement: dose 5 mg/kg, route oral. Particulars: in vivo. The method in brief: as §1
A short description of series [12]: AUC (0 to infinity) in rat at 1 mg/kg, iv. The series is classed as ADME, organism-based. Further details: dose 1 mg/kg, route intravenous, time infinity. Particulars: in vivo. The method in brief:
(§3)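 Rats (n = 3) given a single 1 mg/kg iv dose in 20% HP-b-CD. Blood was drawn into EDTA tubes at 5, 15 and 30 min and at 1, 2, 4, 8 and 24 h. Plasma was separated by centrifugation, mixed with acetonitrile:H2O (1:1 v/v) and protein-precipitated with acetonitrile.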

Series [13] is described as follows: MRT (INF) in rat at 5 mg/kg, po. Format: ADME, organism-based. As to conditions: in vivo. The method in brief:
as §1

Series [14] relates to Rattus norvegicus. The experiment in a line: Half life in rat at 5 mg/kg, po. Format: ADME, organism-based. As to conditions: in vivo. The method in brief: as §1
Series [15] concerns LNCaP. The experiment in a line: Antiproliferative activity against human LNCAP cells after 3 days. Format: functional, cell-based. Particulars: Homo sapiens, LNCaP, 72 h; read-out: IC50. The method in brief:
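LNCaP cells seeded at 10,000 per well in RPMI 1640 with 10% charcoal-stripped serum and 1% AAS, then held 3 days at 37 °C. Medium was then replaced with serial compound dilutions, either without DHT (agonism mode) or with DHT (antagonism mode).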

Series [16] can be described thus: AUC (0 to infinity) in rat at 5 mg/kg, po. The series is classed as ADME, organism-based. Further details: dose 5 mg/kg, route oral, time infinity. As to conditions: in vivo. The method in brief:
(§4)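 Rats (n = 3) received a single 5 mg/kg oral dose in 0.5% HPMC. EDTA blood samples were taken at 15 and 30 min and at 1, 2, 4, 8 and 24 h. Plasma was obtained by centrifugation, mixed with acetonitrile:H2O (1:1 v/v) and precipitated with acetonitrile.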

Series [17] can be described thus: Volume of distribution in rat at 1 mg/kg, iv. Particulars: in vivo. The series is classed as ADME, organism-based. The method in brief:
as §2

A short description of series [18]: AUC (0 to time) in rat at 1 mg/kg, iv. The series is classed as ADME, organism-based. As to conditions: in vivo. The method in brief: as §3
The nature of series [19]: MRT (last) in rat at 5 mg/kg, po. The series is classed as ADME, organism-based. As to conditions: in vivo. The method in brief: as §1
For series [20], the system named is Rattus norvegicus. The series is described as follows: Volume of distribution at steady state in rat at 5 mg/kg, po. The series is classed as ADME, organism-based. Particulars: in vivo. The method in brief:
as §1

Series [21] can be described thus: Cmax in rat at 1 mg/kg, iv. Format: ADME, organism-based. The arrangement: dose 1 mg/kg, route intravenous. As to conditions: in vivo. The method in brief: as §2
Series [22] is described as follows: AUC (0 to time) in rat at 5 mg/kg, po. The series is classed as ADME, organism-based. Particulars: in vivo. The method in brief: as §4
Series [23] in a line: MRT (INF) in rat at 1 mg/kg, iv. The series is classed as ADME, organism-based. As to conditions: in vivo. The method in brief:
as §2

SMILES strings stand for the structures.

One may read the bioavailability as the share of a dose that reaches the circulation, judged against a reference dose that is usually intravenous. The term MRT last denotes the average time that molecules of a dose stay in the body. The clearance is the volume of plasma or blood freed of the substance per unit of time. Low readings indicate inefficient removal, high ones efficient removal. By Tmax is commonly meant the time from dosing to the highest level. As usually defined, the Ki is the equilibrium dissociation constant of an inhibitor or competing ligand from its target. A high value points to weaker binding. As usually defined, the half-life is the time needed for the level to fall by half in the phase considered. A low value points to rapid decline. The Cmax is the maximum level reached in the sampled fluid or tissue. As usually defined, the AUC(0-inf) is the area under the concentration-time curve extrapolated to infinity. A high value points to more exposure. In general, MRT inf refers to the average time that molecules of a dose stay in the body. In general, IC50 refers to the point on the concentration scale where inhibition reaches its midpoint. Usually AUC stands for the area under the concentration-time curve, a measure of exposure. Low values mean low exposure, high ones high exposure. On to `N#Cc1ccc(N2C(=O)[C@]3(CCOC3)N(c3ccc(C(N)=O)c(F)c3)C2=S)cc1C(F)(F)F`, for which the Vd came out at 9.4 L/kg in [1], 6.1 L/kg in [4] and 7 L/kg in series [17]. Further, in [2], the bioavailability came out at 87%. For the same compound, the figures for the MRT last in [3] and in [19] were 1.6 h and 3.1 h, respectively. In [5], this compound gave a CL of 60 mL/min/kg. In addition, the clearance in series [6] was 55 mL/min/kg. For the same compound, the Tmax in series [7] turned out to be 2 h; in series [9] it was 4.98 min. The compound also displayed an inhibitory constant (Ki) in series [8] of 14.1 nM. In addition, in [10], the half-life was 1.5 h. The Cmax was 261 ng/mL in series [11] and 185 ng/mL in series [21]. Also, the AUC(0-inf) is 303 ng·h/mL in [12] and 1390 ng·h/mL in series [16]. For the same compound, the mean residence time (MRT inf) came out at 3.7 h in series [13] and 1.8 h in series [23]. Besides, the t1/2 in series [14] came out at 1.8 h. Moreover, in series [15], the IC50 was 71.4 nM. Besides, the AUC in [18] was 295 ng·h/mL; in series [22], 1280 ng·h/mL. The same compound displayed a Vdss in series [20] of 22.3 L/kg.
